The list is not random: actives were taken first. Their share in the collection is about 1.9%.
SR-BI DiI-HDL act: activators of SR-BI mediated HDL lipid uptake; CHO ldlA[mSR-BI] cells, DiI-HDL uptake fluorescence, 3 h; 100 = double the neutral-control signal; activation, % at 12.5 µM; actives 0.096% (n = 320,000); AID 504775;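 active means mean replicate activation of at least 60% and every replicate at or above 60%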
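system = CHO ldlA[mSR-BI] cells, LDL receptor-null, SR-BI overexpressing | medium = Ham's F12 with 0.5% BSA, HEPES 25 mM, pH 7.4 | probe or stimulus = DiI-HDL 10 µg/mL | compound dosing = single-point compound dose | incubation = compound exposure 3 h, 37 °C | technique = DiI fluorescence, bottom read | read-out = cell-associated DiI fluorescence as measure of HDL uptake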
Rin1 Abl inh: human Rin1-Abl interaction inhibition; TR-FRET Rin1/Abl binding, biochemical; AID 588664; P00519+Q13671; actives 0.4% (n = 360,000); inhibition, % at 7.35 µM; in the data active means inhibition above about 5%, passing the limit was not always enough
Target sequence (P00519 whole entry, looked up): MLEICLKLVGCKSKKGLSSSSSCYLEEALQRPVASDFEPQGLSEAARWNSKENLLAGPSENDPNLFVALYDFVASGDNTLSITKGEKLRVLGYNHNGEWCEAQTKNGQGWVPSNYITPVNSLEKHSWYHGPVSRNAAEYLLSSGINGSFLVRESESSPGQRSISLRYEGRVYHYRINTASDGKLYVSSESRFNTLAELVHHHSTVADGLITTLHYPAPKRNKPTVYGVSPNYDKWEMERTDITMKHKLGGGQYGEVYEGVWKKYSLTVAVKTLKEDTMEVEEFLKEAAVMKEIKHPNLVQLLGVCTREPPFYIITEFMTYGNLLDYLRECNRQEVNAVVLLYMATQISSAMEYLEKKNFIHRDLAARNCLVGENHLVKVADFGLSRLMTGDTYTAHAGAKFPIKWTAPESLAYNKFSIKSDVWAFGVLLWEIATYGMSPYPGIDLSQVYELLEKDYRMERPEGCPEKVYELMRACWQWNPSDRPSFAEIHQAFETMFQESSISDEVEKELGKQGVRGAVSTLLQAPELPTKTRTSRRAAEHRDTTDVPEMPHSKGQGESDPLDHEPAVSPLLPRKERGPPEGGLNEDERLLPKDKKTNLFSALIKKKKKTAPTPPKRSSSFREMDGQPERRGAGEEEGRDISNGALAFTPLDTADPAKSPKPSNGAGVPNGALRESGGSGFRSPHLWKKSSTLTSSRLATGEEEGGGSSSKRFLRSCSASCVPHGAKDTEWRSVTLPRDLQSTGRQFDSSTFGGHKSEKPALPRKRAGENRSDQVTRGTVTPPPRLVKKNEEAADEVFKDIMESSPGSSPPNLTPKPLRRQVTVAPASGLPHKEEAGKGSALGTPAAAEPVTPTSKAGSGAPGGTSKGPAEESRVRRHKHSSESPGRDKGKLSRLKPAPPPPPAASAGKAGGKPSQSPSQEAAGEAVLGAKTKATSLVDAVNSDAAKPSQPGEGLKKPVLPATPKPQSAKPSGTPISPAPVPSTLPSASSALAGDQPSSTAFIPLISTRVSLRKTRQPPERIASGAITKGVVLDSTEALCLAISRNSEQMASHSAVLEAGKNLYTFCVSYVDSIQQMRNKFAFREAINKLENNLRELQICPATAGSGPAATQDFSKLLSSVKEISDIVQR
Target sequence (Q13671 whole entry, looked up): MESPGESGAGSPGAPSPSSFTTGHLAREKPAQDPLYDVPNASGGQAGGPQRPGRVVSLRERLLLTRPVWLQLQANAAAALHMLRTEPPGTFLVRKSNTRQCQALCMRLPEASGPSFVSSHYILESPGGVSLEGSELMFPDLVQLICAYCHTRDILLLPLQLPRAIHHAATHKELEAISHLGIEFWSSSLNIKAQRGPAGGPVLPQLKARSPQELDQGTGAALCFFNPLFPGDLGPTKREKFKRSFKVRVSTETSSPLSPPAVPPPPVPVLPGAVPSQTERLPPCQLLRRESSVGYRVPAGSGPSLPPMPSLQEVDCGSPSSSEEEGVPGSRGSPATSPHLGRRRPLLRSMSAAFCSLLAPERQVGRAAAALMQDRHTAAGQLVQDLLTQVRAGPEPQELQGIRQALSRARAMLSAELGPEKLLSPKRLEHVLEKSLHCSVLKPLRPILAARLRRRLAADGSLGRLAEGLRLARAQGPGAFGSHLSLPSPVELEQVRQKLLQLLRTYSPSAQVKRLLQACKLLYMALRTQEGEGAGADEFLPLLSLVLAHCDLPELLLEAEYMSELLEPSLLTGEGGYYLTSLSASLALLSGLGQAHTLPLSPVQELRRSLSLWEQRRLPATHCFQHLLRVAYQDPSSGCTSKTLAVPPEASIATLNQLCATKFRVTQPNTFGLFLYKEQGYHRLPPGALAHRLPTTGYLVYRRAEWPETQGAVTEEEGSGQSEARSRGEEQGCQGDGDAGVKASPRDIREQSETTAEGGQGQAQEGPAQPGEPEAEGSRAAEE
SR-BI HDL uptake: blocks mouse SR-BI lipid uptake from DiI-HDL; Q61009; ldlA[mSR-BI] CHO cells, DiI-HDL uptake fluorescence, 3 h; inhibition, % at 12.5 µM; actives 0.96% (n = 320,000);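 active means mean replicate inhibition of at least 70% and a set share of replicates each scoring 70 or more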
GRK2 inh: inhibitors of human GRK2 displacing RNA aptamer; P25098; bead flow cytometry, FAM-aptamer displacement from GRK2; inhibition of aptamer binding, % at 10 µM; actives 0.59% (n = 330,000);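 active means inhibition of aptamer binding above 40%, roughly 3 SD of noise, on plates passing a quality check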;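 further: median bead fluorescence of bound FAM aptamer so fluorescent compounds give negative values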
GRK2 CP1: human GRK2 inhibition confirmation, cherry pick 1. bead-bound GRK2, FAM-aptamer displacement, flow cytometry. aptamer displacement, % at 10 µM. actives 4% (n = 2,000). shares compounds with GRK2 inh;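 active means aptamer displacement above 40%, near three times the noise of non-fluorescent compounds, on plates passing quality checks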;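 further: negative values mostly reflect intrinsic compound fluorescence rather than true enhancement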
Aptamer quench 1: counter-screen for GRK2 aptamer inhibitors: fluorescent aptamer quenchers; shares compounds with GRK2 inh; Fluorescent RNA aptamer beads, quenching, flow cytometry; hits give high values; fluorescence change (kMESF span), kMESF (concentration not given with the values); 110 tested, under 10 active; AID 504521;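 active means compounds whose bead fluorescence drops by more than 37 kMESF across the dose range, marking them as dye quenchers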
FAM quench CP1: aptamer fluorescence quenching in GRK2 counter-screen. fluorescence response (% of DMSO), % at 10 µM. Carboxyfluorescein RNA aptamer on beads, flow cytometry quenching; hits give low values. AID 504580. shares compounds with GRK2 inh. 2,000 tested, under 10 active;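 active means compounds that quench the bead-bound fluorescent RNA probe, cutting fluorescence to under half of the solvent control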;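 further: counterscreen run without GRK2 so only probe quenching by compound is measured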
GRK2 confirm 2: confirmation of human GRK2 inhibitors binding RNA aptamer site; shares compounds with GRK2 inh; bead-bound GRK2, FAM-aptamer displacement, flow cytometry; inhibition of aptamer binding, % at 10 µM; 360 tested, under 10 active; AID 504782;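 active means inhibition of aptamer binding above 40%, about triple the noise seen with nonglowing compounds, on plates passing quality control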;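 further: negative values mostly come from compounds that fluoresce themselves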
FAM quench SP: quenches fluorescent RNA aptamer, GRK2 hit artifact | carboxyfluorescein RNA aptamer beads, flow cytometry quenching; hits give low values | AID 588494 | shares compounds with GRK2 inh | 360 tested, under 10 active | fluorescence response vs DMSO, % at 10 µM;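 active means response vs DMSO under 50%, meaning signal dropped by over half, treated as fluorescence quencher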;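 further: labelled aptamer on streptavidin beads without GRK2 as a quench counter-screen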
Of the large screens only hits and unclear results are named; the others gave an inactive call (follow-up assays come after a bar, where shown).

CC1Cc2ccccc2N1C(=O)CSc1nncs1 (stereo not drawn)	GRK2 inh 75 | GRK2 CP1 inactive | FAM quench CP1 inactive
CCOCCCNC(=O)/C(C#N)=C/c1cc(Br)c(O)c(Br)c1	none (no result: SR-BI DiI-HDL act, SR-BI HDL uptake, GRK2 inh)
COc1ccc(NC(=O)c2cc([N+](=O)[O-])ccc2N2CCCC2)cc1	none
COc1ccc(NC(=O)/C=C/c2ccccc2[N+](=O)[O-])c(OC)c1	none
CC(Oc1ccccc1Cl)C(=O)N1CCOCC1 (stereo not drawn)	GRK2 inh 43 | GRK2 confirm 2 inactive | FAM quench SP inactive
CCNC(=O)N1CCOCC1	GRK2 inh 45 | GRK2 CP1 inactive | FAM quench CP1 inactive
CCc1ccc(-c2cc(C)no2)cc1S(=O)(=O)NCc1ccccc1OC	none (no result: SR-BI DiI-HDL act)
COc1cccc(/C=N/N2CCOCC2)c1O	none
O=C(CSc1nnc(-c2ccncc2)o1)Nc1cc(Cl)ccc1C(=O)O	none
O=C(NCCN1CCOCC1)c1cccc(S(=O)(=O)N(Cc2ccccc2)c2ccccc2)c1	none
Cc1cc(OCC(=O)N2CCN(c3cccc(Cl)c3)CC2)c2c(C)c(C)c(=O)oc2c1	GRK2 inh 55.0 | GRK2 CP1 inactive | FAM quench CP1 inactive
COC(=O)C1CCN(CC(=O)Nc2ccc3c(c2)OCCO3)CC1	none
O=[N+]([O-])c1cc(Br)c(Nc2ccccc2)c([N+](=O)[O-])c1	none
CC(=O)Nc1cccc(C(=O)OCc2csc(CC(=O)Nc3ccccc3C)n2)c1	none
OCCSc1nc(N2CCOCC2)nc(N2CCOCC2)n1	none | GRK2 CP1 inactive | FAM quench CP1 inactive
CCCNC(=O)C(Cc1cccc(Cl)c1)NC(=O)c1ccc(C#N)cc1 (stereo not drawn)	none
S=C(NCc1cccnc1)Nc1ccc(Oc2ccc(Cl)cc2)cc1	none
C=CCNC(=O)c1onc(CSc2ccc(F)c(F)c2)c1C(=O)NCC=C	GRK2 inh 53.0 | GRK2 CP1 inactive | FAM quench CP1 inactive
COc1cc(SC)ccc1C(=O)NNC(=O)c1cc(C)oc1C	GRK2 inh 45.0 | GRK2 CP1 inactive | FAM quench CP1 inactive
COc1cc(C(=O)Nc2ccc(N3CCOCC3)cc2)ccc1OCc1c(C)noc1C	none
O=C(NCc1ccccc1)c1ccc(Br)cc1Br	none
O=C(N/N=C/c1c[nH]c2ccccc12)c1cc(-c2cccc3ccccc23)n[nH]1	none
COc1cccc(S(=O)(=O)N(C)C[C@@H]2OCc3cn(nn3)CCCC(=O)N([C@H](C)CO)C[C@H]2C)c1	none (no result: SR-BI DiI-HDL act, SR-BI HDL uptake, GRK2 inh)
CCN(CC)C(=O)C1=C(C)N(Cc2ccc(OC)cc2)C(=O)C(CC(=O)NCC2CCCCC2)C1 (stereo not drawn)	none (no result: SR-BI DiI-HDL act, SR-BI HDL uptake, GRK2 inh)
Cc1ccc(CNS(=O)(=O)c2ccc(CN3C(=O)c4cccnc4C3=O)cc2)o1	none
CCOc1ccc(NC(=O)CN(C)c2ccc(S(=O)(=O)N3CCOCC3)cn2)cc1OCC	none
O=C(C[n+]1cccc(C(=O)N/N=C/c2ccc(Br)cc2)c1)c1ccccc1	GRK2 inh 89.0 | GRK2 CP1 inactive | FAM quench CP1 inactive
Cc1ccc(C(=O)Nc2cc(C(F)(F)F)ccc2N2CCCCC2)cc1[N+](=O)[O-]	none
NC(=O)C1CCN(CC(=O)N2c3ccccc3CCc3ccccc32)CC1	none | GRK2 CP1 inactive | FAM quench CP1 inactive
COCCn1c(C)cc(C(=O)CN2C(=O)C(=O)N(CCC3=CCCCC3)C2=O)c1C	none (no result: SR-BI DiI-HDL act, SR-BI HDL uptake, GRK2 inh)
CCOC(=O)c1cccc(NC(=O)c2ccc(-n3cnnn3)cc2)c1	none | GRK2 CP1 inactive | FAM quench CP1 inactive
CCC(CC)=NNc1ccc([N+](=O)[O-])cc1[N+](=O)[O-]	GRK2 inh 61 | GRK2 CP1 inactive | FAM quench CP1 inactive
Cc1cccc(NC(=O)c2csnn2)n1	none | GRK2 CP1 inactive | FAM quench CP1 inactive
CCCNC(=O)C(Cc1cccc(C#N)c1)NC(=O)c1ccc(C#N)cc1 (stereo not drawn)	GRK2 inh 82.0 | GRK2 CP1 inactive | FAM quench CP1 inactive
CCc1ccc(NS(=O)(=O)c2ccc3c(c2)CCN3C(=O)CCC(=O)O)cc1	GRK2 inh 52 | GRK2 confirm 2 inactive | FAM quench SP inactive
COc1cc(NC(=O)c2ccccc2)ccc1NC(=O)c1cc2ccccc2o1	none
Cc1ccccc1NC(=O)COc1ccccc1C	none
Cc1cc(C)n2nc(C(=O)N3CCCC(Nc4ccc(F)c(F)c4)C3)cc2n1 (stereo not drawn)	GRK2 inh 85 | GRK2 confirm 2 inactive | FAM quench SP inactive
O=C(CSc1cn(CCNC(=O)c2cccs2)c2ccccc12)NC1CCCCC1	none | GRK2 confirm 2 inactive | FAM quench SP inactive
O=C(NCc1ccc(Cl)c(Cl)c1)c1cc(C2CCCCN2C(=O)OCCF)on1 (stereo not drawn)	none (no result: SR-BI DiI-HDL act, SR-BI HDL uptake, GRK2 inh)
CCCCC1CC(=O)NC1(C(=O)OCC)C(=O)OCC (stereo not drawn)	none (no result: GRK2 inh)
O=C(Cc1ccc(Br)cc1)OCC(=O)N1CCc2ccccc2C1	GRK2 inh 46.0 | GRK2 confirm 2 inactive | FAM quench SP inactive
COc1ccc(CC(Cc2ccc(OC)c(OC)c2)NC=O)cc1OC	none (no result: SR-BI DiI-HDL act, SR-BI HDL uptake, GRK2 inh)
CCCc1cc(CN(C)C(=O)c2ccc(OC3CCN(C(C)=O)CC3)c(OC)c2)[nH]n1	none (no result: SR-BI DiI-HDL act, SR-BI HDL uptake, GRK2 inh)
CCN(CC)C(=O)C1=C(C)N(Cc2ccc(OC)cc2)C(=O)C(CC(=O)NCCN2CCOCC2)C1 (stereo not drawn)	none (no result: SR-BI DiI-HDL act, SR-BI HDL uptake, GRK2 inh)
CCOC(=O)c1ccc(N/C=C\C(=O)c2cccc(OC)c2)cc1	none
CCn1c(SCC(=O)Nc2nccs2)nnc1-c1ccc(C)cc1	none
O=[N+]([O-])c1ccc(NN=Cc2cccc(O)c2)nc1	none (no result: GRK2 inh)
CCc1ccc(NC(=O)CSc2nc3ccccc3nc2N2CCCCC2)cc1	GRK2 inh 69.0 | GRK2 CP1 inactive | FAM quench CP1 inactive
COc1cc(/C=N/NC(=O)C(=O)/C=C2\NC3(CCCC3)Cc3ccccc32)ccc1O	SR-BI HDL uptake inconclusive

Bioassay records: PubChem, several laboratories
